In PMC5807869 (ACS Medicinal Chemistry Letters, 2018):

What was measured:
PDE5A1 = PDE5A1 (Homo sapiens, UniProt O76074); assay: Phosphodiesterase SPA assay, PDE5A1; assay type: biochemical; details: PDE5/2 selectivity
[1] = Predicted human pharmacokinetics; details: predicted from in vitro and in vivo properties
[2] = Metabolic stability in human hepatocytes; assay type: in vitro ADME
[3] = Apparent passive permeability, RRCK; assay type: in vitro ADME, Canine
iv/po PK in NHP = assay type: in vivo, Cynomolgus monkeys; details: male, cynomolgus monkey, plasma, 1 mg/kg
Method in brief: (§1)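 Each species study used two animals per dose. Clearance is the observed plasma clearance. The same studies also gave steady-state volume of distribution, half-life, oral bioavailability and percent renal clearance.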

[4] = Metabolic stability in human liver microsomes; assay type: in vitro ADME
[5] = tested on: broad spectrum BioPrint panel; assay: Broad spectrum BioPrint panel selectivity screening; details: no significant activities
iv/po PK in rat = assay type: in vivo
Method in brief: as §1

In the case of `Cc1nn2c(-c3c(C)nn(C)c3-c3ccc(C(F)(F)F)cc3)nc(CO)c2c(=O)[nH]1` [Compound 2, 7-(1,3-dimethyl-5-(4-(trifluoromethyl)phenyl)-1H-pyrazol-4-yl)-5-(hydroxymethyl)-2-methylimidazo[5,1-f][1,2,4]triazin-4(3H)-one], the “selectivity over other phosphodiesterases (margin)” value (PDE5A1) is reported as at least 1000 fold, the “predicted human plasma clearance” value [1] is reported as 2.9 mL/min/kg and the “predicted human t1/2” value [1] is reported as 3.7 h. For the same compound, the “predicted human volume of distribution” value [1] was 0.9 L/kg, the CLint scaled [2] was under 0.36 mL/min/kg and the “decrease of passive permeability relative to 1” value ([3]; RRCK Papp, 2 vs 1) was 3 fold. The clearance (iv/po PK in NHP) was 4 mL/min/kg, the CLint scaled [4] was under 8 mL/min/kg and the “IC50 or EC50 in BioPrint panel” value [5] was over 10 µM.

In the case of `Cc1nn2c(-c3c(C)nn(C)c3-c3ccc(C(F)(F)F)cc3)nc(C)c2c(=O)[nH]1` [Compound 1], the CLint scaled [2] is reported as 18 mL/min/kg, the Papp ([3]; dog, MDCK) is reported as 23 ×10⁻⁶ cm/s and the “in vivo rat clearance profile” value (iv/po PK in rat) is reported as “not show any extra-hepatic clearance pathways”. The CLint scaled [4] was 16 mL/min/kg.

Work on `Cc1nn2c(-c3c(CO)nn(C)c3-c3ccc(C(F)(F)F)cc3)nc(CO)c2c(=O)[nH]1` [Compound 6] yielded a CLint scaled [4] of under 9.2 mL/min/kg.

Work on `Cc1nn2c(-c3c(CO)nn(C)c3-c3ccc(C(F)(F)F)cc3)nc(C)c2c(=O)[nH]1` [Compound 5] yielded a CLint scaled [4] of under 8 mL/min/kg.
